The structures appear in SMILES notation. Residue numbers refer to the chain shown, from its start. pIC50, pKd: −log10 of the molar value. “Also recorded” adds a separate entry of the source.

These results are taken from article PMC12096016 (Protein Science : A Publication of the Protein Society, 2025).

The target in experiment [1] is T1, apo‐EntB (wild‐type EntB) (Escherichia coli, UniProt P0ADI4).
T1 sequence (P0ADI4 1-285): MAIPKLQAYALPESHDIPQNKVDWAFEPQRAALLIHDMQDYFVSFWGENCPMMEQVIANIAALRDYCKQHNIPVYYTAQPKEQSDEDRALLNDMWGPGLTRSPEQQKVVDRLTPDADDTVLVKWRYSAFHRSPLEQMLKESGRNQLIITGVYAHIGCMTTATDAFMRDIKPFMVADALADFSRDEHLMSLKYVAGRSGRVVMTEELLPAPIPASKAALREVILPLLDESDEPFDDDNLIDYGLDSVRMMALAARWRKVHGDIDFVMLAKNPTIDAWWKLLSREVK
The experiment is described as follows: Fluorescence anisotropy binding assay, wild-type EntB. The method in brief:
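The test compound was held at 2 μM and purified protein was titrated in. Buffer was 50 mM HEPES pH 8.0, 150 mM NaCl, 1 mM TCEP, with 10 min preincubation at RT. Anisotropy was read at 21°C (ex 315 nm, em 437 nm, 10 nm slits), G-factor corrected, in triplicate. Apparent KD came from a one-site total-binding fit.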
(In general: Polarisation of emitted light reports the rotation of a fluorescent probe.)

Another experiment deals with T2, EntB variant R196A (Escherichia coli, UniProt P0ADI4, R196A).
T2 sequence (P0ADI4 1-285 R196A): T1 sequence (P0ADI4 1-285) with R196A
The experiment is described as follows: Fluorescence anisotropy binding assay, EntB R196A. The note with it: EntB R196A titrated into 2.00 μM 2,3‐DHB; apparent K D not determinable (no saturation).

For experiment [2], the target named is T3, EntB‐driven EntC reaction (Escherichia coli, UniProt P0ADI4).
T3 sequence (P0ADI4 1-285): T1 sequence (P0ADI4 1-285)
The experiment is described as follows: Isothermal titration microcalorimetry of the EntC–EntB coupled reaction. The following applies: 313 nM EntC, 1293 nM EntB, 0, 250, 500 μM DHB, 30°C. It counts as biochemical. The method in brief: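 The sample cell held 313 nM EntC with or without EntB (162–2587 nM). Two injections of 79 μM chorismate were given 10 min apart, stirring at 300 RPM. Integrated heats were corrected for buffer injection and chorismate dilution heats.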
(In general: Isothermal titration calorimetry measures the heat released or taken up as one component is titrated into another.)

For experiment [3], the target named is T4, wild‐type EntB isochorismatase (Escherichia coli, UniProt P0ADI4).
T4 sequence (P0ADI4 1-285): T1 sequence (P0ADI4 1-285)
The experiment is described as follows: EntB‐LDH coupled isochorismatase activity assay, wild-type EntB. The following applies: for Isochorismate apparent K m / V max: 0.1 μM EntB. It counts as biochemical. The method in brief: (§1)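 His-tagged EntB (pCA24N, E. coli AG-1, IMAC-purified) at 0.10 μM was preincubated 10 min at RT with 1.50 unit/mL LDH and 350 μM NADH in 50 mM HEPES pH 8.0, 150 mM NaCl, 1 mM TCEP. Substrate was a ~3:2 chorismate:isochorismate mix made with EntC and 5 mM MgCl2 on ice for 20 min, then filtered. It was added at 6.2–73.9 μM, and OD340 loss was followed at 21°C. Test compound was at 0, 100, 250 or 400 μM. Km and Vmax came from Michaelis–Menten fits, and Ki from an Eadie–Hofstee slope replot.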

A further experiment deals with EntB. The note with it: compared with 2,5‐DHB and 3,5‐DHB; ref Khalil & Pawelek, 2009; cited from earlier work.
Experiment [4] deals with T5, EntB R196A isochorismatase (Escherichia coli, UniProt P0ADI4, R196A).
T5 sequence (P0ADI4 1-285 R196A): T1 sequence (P0ADI4 1-285) with R196A
The experiment is described as follows: EntB‐LDH coupled isochorismatase activity assay, EntB R196A. It counts as biochemical. The procedure, abridged: as §1

Turning to `O=C(O)c1cccc(O)c1O` [2,3‐DHB, 2,3‐dihydroxybenzoic acid], the pKd in experiment [1] was 5.05. For the same molecule, the “affinity relative to wild‐type EntB” value on EntB variant R196A is given as “much lower affinity than wild‐type EntB”. The “effect on heat evolution (integrated reaction heats)” value in experiment [2] is “suppression of integrated reaction heats; also recorded: heat evolution decreased in a DHB‐dependent manner”. For the same molecule, the pIC50 is 3.44 in experiment [3] and 3.16 in experiment [4]. Besides, the “Isochorismate apparent K m” value in experiment [3] (100 μM 2,3‐DHB) was found to be 16.24 ± 1.57 µM; in experiment [3] (250 μM 2,3‐DHB), 22.12 ± 3.25 µM; in experiment [3] (400 μM 2,3‐DHB), 32.55 ± 0.23 µM. For the same molecule, the V max in experiment [3] (100 μM 2,3‐DHB) stood at 5.25 ± 0.17 µM/min; in experiment [3] (250 μM 2,3‐DHB) it was 4.99 ± 0.52 µM/min; in experiment [3] (400 μM 2,3‐DHB) it was 5.33 ± 0.05 µM/min. Further, the mode of inhibition entry in experiment [3] (Eadie–Hofstee plot, linear fits converge at the ordinate) is on record as “competitive inhibition”. Also, the “quenching of EntB intrinsic fluorescence” value in the experiment on EntB is reported as “able to specifically quench EntB fluorescence; also recorded: most strongly quenched”.

The pKd is the negative decadic logarithm of the Kd, by convention in mol/L. As usually defined, the pIC50 is the IC50 on a negative log10 scale, so that one unit is a factor of ten.
